Experimental findings from ChEMBL document CHEMBL4513216, “Probing the Open Global Health Chemical Diversity Library for Multistage-Active Starting Points for Next-Generation Antimalarials” (ACS Infect Dis, 2020) are described below.

The series can be described thus: Toxicity liver stage against HepG2, at 10uM. Format: cell-based. Further details: test concentration 10 uM, cell line HepG2-A16-CD81EGFP. The conditions noted are these: human, HepG2-A16-CD81EGFP cells; read-out: INHIBITION
The method, boiled down: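 Uninfected HepG2-A16-CD81EGFP cells, 3 × 10^3 per well, 1536-well, plated on prespotted compound at 10 μM final, parasite-free screening media added to match infected plates; puromycin 10 μM positive, DMSO 0.5% negative; run in parallel with 48 h PbLuc assay at 37 °C, 5% CO2; viability by CellTiter-Glo luminescence, normalized to controls.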

In the case of `N#CC1(NC(=O)CN2CCC(c3ccnn3CCO)CC2)CCCC1`, the cytotoxicity at 10 µM was determined as 2.85%. For `Fc1ccc2[nH]c(C3CCCN3Cc3c[nH]cn3)nc2c1` (configuration not stated), the cytotoxicity at 10 µM came to 0.786%. For `O=C1CCC(c2nc(C3CCNCC3)no2)N1` (configuration not stated) the value was -3.96%; for `CCn1nc(C)c2ncnc(N(C)Cc3ccco3)c21`, 8.88%; for `O=C(c1ccccc1N1CCOCC1)N1CCCC1Cn1cccn1` (configuration not stated), -7.44%. The result for `Cc1nn2c(NC(=O)CSc3ncccn3)csc2nc1=O` reads 2.74%; that for `Cc1cc(C)n(CCC(=O)N2CCCC(n3cncn3)C2)n1` (configuration not stated), -5.05%.

With `CCc1ccc(C(=O)N2CCCC(c3nn[nH]n3)C2)cc1` (configuration not stated), the cytotoxicity at 10 µM came out at 4.6%. On to `COCCN1CCN(CC(=O)N(C)Cc2ccsc2)CC1C` (configuration not stated), for which the cytotoxicity at 10 µM is -127%. Take `COc1ccc(C(=O)N2CCOCC2c2ccc(C)o2)cc1` (configuration not stated): the cytotoxicity at 10 µM was -2.24%. For `CCNc1nc(C)c(C(=O)N2CCC(C(O)Cc3ccccc3)CC2)s1` (configuration not stated) the value was 13.5%; for `CCn1cc(NC(=O)c2cccc(CN3C[C@@H](C)O[C@@H](C)C3)c2)nn1`, 1.31%; for `COc1ccc(CC(=O)N2CCCCC2Cn2cc(C)cn2)cc1F` (configuration not stated), -14.1%. Regarding `CN(Cc1ccc(CCC(C)(C)O)cc1)Cc1cccc(O)c1`, the cytotoxicity at 10 µM is -7.43%.

For `Cc1ccc(CN(Cc2ccncc2)C2CC(C)(C)NC(C)(C)C2)o1`, the cytotoxicity at 10 µM was -12.3%. Regarding `COCCN1CCC(c2nc3c([nH]2)CC(C)(C)CNC3=O)C1` (configuration not stated), the cytotoxicity at 10 µM was -2.18%. For the compound `CC(C)n1c(C2CCCN(CCS(C)(=O)=O)C2)nc2ccccc21` (configuration not stated), the cytotoxicity at 10 µM is -10.4%.

With `CCc1sc(-c2nnc(CNC(C)Cn3cccn3)o2)cc1C` (configuration not stated), the cytotoxicity at 10 µM is 0.749%. Regarding `CCC(Nc1nc(C2CCCC2)nc2c1cnn2C)c1ccncc1` (configuration not stated), the cytotoxicity at 10 µM is -39.6%. Regarding `CCOCc1nc2c(c(NCCNC(C)=O)n1)CCN(C(C)=O)CC2`, the cytotoxicity at 10 µM is 9.93%. The result for `Cc1cc(NC(=O)CCc2ccsc2)n(C)n1` reads 17.8%; that for `CCc1ccccc1Nc1noc2c1CN(C(=O)c1ccn(C)n1)CC2`, 0.295%. For `Cc1noc([C@@H]2CCO[C@@H]3CCN(Cc4cccs4)C[C@@H]32)n1`, the cytotoxicity at 10 µM is -74.6%.

In the case of `CN(C)Cc1cn2c(n1)CN(C(=O)Cc1ccsc1)CC2`, the cytotoxicity at 10 µM is -136%. Take `COc1cc(Cl)ccc1CNC(=O)N1CCC(n2cncn2)CC1`: the cytotoxicity at 10 µM was -0.861%.

For `COc1c(C(=O)NCc2cccnc2)nnn1Cc1ccc(C)cc1`, the cytotoxicity at 10 µM was 11.8%.

Take `Cc1cc(C2CCCN2C(=O)CN(C)Cc2ccccc2)no1` (configuration not stated): the cytotoxicity at 10 µM amounted to 5.1%.

Regarding `O=C(NCCc1noc(C2CCCO2)n1)c1cn2ccsc2n1` (configuration not stated), the cytotoxicity at 10 µM was -4.4%. The result for `CCN1CCC12CCN(C(=O)c1ccsc1)C2` (configuration not stated) reads -148%.

Consider `CCc1c(C)sc2ncnc(N3CC[C@@H](N4CCC(O)CC4)[C@H](O)C3)c12`, for which the cytotoxicity at 10 µM is 6.96%. For `Cc1cc(C(=O)N2CCc3ncc(CN4CCOCC4)n3CC2)no1` the value was 3.76%; for `Cc1c(CN2CCCCC2)c(O)n(CCO)c(=O)c1C#N`, -1.64%; for `CN(CCCc1ccccc1)C(=O)CCc1nc(-c2nnc[nH]2)no1`, -44.8%.

As for `CC(C)Cc1nnc(SCC(=O)O)n1-c1ccc(F)cc1F`, the cytotoxicity at 10 µM was -6.13%. For `O=C(Nc1ccc(CCN2CCC(O)CC2)cc1)C1CCCCC1` the value was -17.7%; for `CCN1C(=O)C(c2ccccc2)CC12CCN(S(C)(=O)=O)CC2` (configuration not stated), 3.2%.

For `CCc1nc(CN(C)CC(c2cccs2)N2CCOCC2)no1` (configuration not stated), the cytotoxicity at 10 µM is -2.36%. On to `O=C(NCC(=O)N1CC2(CCCC2)c2c(F)cccc21)C1CC1`, for which the cytotoxicity at 10 µM is -3.47%.

In the case of `NC(=O)c1ccc(C(=O)N(Cc2ccc(O)cc2)CC2CC2)cc1`, the cytotoxicity at 10 µM came out at 8.19%. For `Cn1cc(CC2CCN(C(=O)NCCCc3ccc(O)cc3)C2)cn1` (configuration not stated) the value was 0.557%.

`Cn1ccnc1CN1CCC(Cc2ccccn2)CC1`: the cytotoxicity at 10 µM is -10.2%. As for `Cn1cc(C[C@H]2[C@H](O)CCN2Cc2ccc3c(c2)OCO3)cn1`, the cytotoxicity at 10 µM was -80.5%. The result for `Cn1cnnc1C1CCN(C(=O)c2cc3c(s2)CCC3)CC1` reads -10%; that for `CCOC(=O)[C@H]1[C@@H](O)C(=O)N(C)C12CCN(C(=O)OCC)CC2`, -7.83%; that for `Cc1ccc(NCc2ccc(C#N)cc2)c(CN(C)C)c1`, -3.07%.

As to `CCCOc1ccccc1CN[C@@H]1CCC[C@H]1Cc1cc(C)no1`, the cytotoxicity at 10 µM was -6.86%.

On to `CCOC(=O)C1CN(S(=O)(=O)C2CC2)Cc2ncn(CC)c21` (configuration not stated), for which the cytotoxicity at 10 µM came to 6.71%. As to `CCOC1CCN(C(=O)NCCN(C)C(=O)OC(C)(C)C)CC1`, the cytotoxicity at 10 µM came to 15.8%. On to `NC(=O)C1CCN(c2ncc(-c3cnccn3)c([C@H]3CCCO3)n2)CC1`, for which the cytotoxicity at 10 µM is -0.24%. `CCc1nnc(Nc2cc(C)nc(C3CCN(c4ncccn4)C3)n2)s1` (configuration not stated): the cytotoxicity at 10 µM came out at 3.07%. Turning to `COCCC(=O)N1CCC2(CCN(Cc3cccc(F)c3)C2)C1` (configuration not stated), the cytotoxicity at 10 µM is -60.2%.

With `CC(C)c1nc(CN(C)C(=O)c2ccc3c(c2)OCO3)cs1`, the cytotoxicity at 10 µM is -1.1%. Turning to `CC(=O)N1CCCN(C(=O)c2cnn(-c3ccccc3Cl)c2)CC1`, the cytotoxicity at 10 µM was -11.4%. As for `O=C(NCC(Cc1cccc(F)c1)N1CCCC1=O)C1CCCC1` (configuration not stated), the cytotoxicity at 10 µM turned out to be 1.39%. The result for `Cn1cccc1C(=O)NC[C@H]1C[C@@H]2CN(C(=O)c3ccco3)C[C@@H]2O1` reads -105%. For `Cc1cccnc1CNc1ccc(C(=O)N2CCc3ccccc32)cn1`, the cytotoxicity at 10 µM is -0.608%. For `O=C([C@@H]1C[C@@H]2CCN(CCc3ccccc3)C[C@H]2O1)N1CCCC1` the value was 0.307%; for `O[C@H]1COCCN(Cc2cccc3c2OCO3)C1`, -3.04%.

Consider `Cc1noc(-c2ccc(N3CCN(Cc4nccn4C)CC3)nc2)n1`, for which the cytotoxicity at 10 µM amounted to 3.19%. `CCc1n[nH]c(C2CN(C(=O)c3ccnc(N(C)C)c3)CCO2)n1` (configuration not stated): the cytotoxicity at 10 µM came out at 6.66%. With `O=C(Cc1ccc2c(c1)OCCO2)N1CCCC(n2ccnc2)C1` (configuration not stated), the cytotoxicity at 10 µM came out at 3.8%.

Consider `Cc1cc(N2CCC(Cc3cccnc3)CC2)ncn1`, for which the cytotoxicity at 10 µM is 1.96%. The result for `Cc1cccc(NCc2nn(C)c(=O)[nH]2)c1` reads 2.6%; that for `COc1ccc(C(C)NCc2ccc(OC)c(OC)c2OC)cc1F` (configuration not stated), 55.9%. `CCS(=O)(=O)CCn1ccc(NC(=O)CCc2cccc(C)c2)n1`: the cytotoxicity at 10 µM is 2.94%. Regarding `CCc1nnc(CN2CCC(N3CCN(CC)C3=O)CC2)o1`, the cytotoxicity at 10 µM amounted to 1.52%.

`O=C(NCc1ccon1)Nc1cc(F)ccc1N1CCCCC1`: the cytotoxicity at 10 µM was determined as 12.7%. In the case of `CCc1c(C)nc2cc(C3CCN(Cc4cccc(F)c4)C3)nn2c1O` (configuration not stated), the cytotoxicity at 10 µM is -6.43%. With `COC[C@H](C)Nc1cc(C)c2ccc(SC)cc2n1`, the cytotoxicity at 10 µM was 0.466%. Turning to `N[C@H]1CN(C(=O)Cc2cc(F)cc(Cl)c2)C[C@@H]1C1CC1`, the cytotoxicity at 10 µM stood at 0.0152%. Regarding `O=C(CCn1cncn1)NCC(c1ccco1)N1CCCC1` (configuration not stated), the cytotoxicity at 10 µM is -3.62%. As for `O=C(CCc1nccs1)N1CCN(c2cccnn2)CC1`, the cytotoxicity at 10 µM was -2.84%.

Turning to `O=C(NCC(O)c1ccsc1)c1sccc1OC(F)F` (configuration not stated), the cytotoxicity at 10 µM was -16%. The result for `CN(C)C(=O)c1cnc2n1CCN(Cc1cccnc1)C2` reads -67%; that for `Cc1nc(NCCC23CCCN2CCC3)cc(C2CCCNC2)n1` (configuration not stated), 7.98%; that for `CC(C)CN1C(=O)CO[C@@H]2CN(C(=O)C3CCOC3)C[C@H]21` (some centres not stated), -70.3%. Turning to `CC(C)NC(=O)N1CCN(C(=O)C(C)C)CC2(CC(=O)N(C)C2)C1` (configuration not stated), the cytotoxicity at 10 µM was -0.704%. With `COc1cccc(OCc2cc(C(=O)NC[C@H]3CCCN3)n[nH]2)c1`, the cytotoxicity at 10 µM is -4.9%. Turning to `Cc1noc(CNc2ccccc2C(=O)N2CCCC(O)C2)n1` (configuration not stated), the cytotoxicity at 10 µM was -3.13%. For `Cc1csc2ncc(-c3ccnc(N4CCC[C@H](C(N)=O)C4)n3)c(=O)n12`, the cytotoxicity at 10 µM is -13.3%. For `Cc1cnc(NC(C)Cc2cnccn2)nc1N(C)C` (configuration not stated), the cytotoxicity at 10 µM was 0.342%. `CC(=O)NCc1nnc2n1CCN(Cc1cccs1)C2`: the cytotoxicity at 10 µM was -149%. On to `CN(Cc1ccc(C(=O)Nc2sccc2C#N)cc1)Cc1ccno1`, for which the cytotoxicity at 10 µM is -1.65%. With `O=C(O)c1ccc(CN2CCCC(Cc3ccn[nH]3)C2)cc1` (configuration not stated), the cytotoxicity at 10 µM was -6.08%.

For `Cc1cscc1C(=O)N1CCCC1CC(=O)c1cnn(C)c1` (configuration not stated), the cytotoxicity at 10 µM was -3.4%. On to `c1cnnc(N2CCC(c3nnc(Cn4ccnc4)n3C3CC3)CC2)c1`, for which the cytotoxicity at 10 µM worked out at 6.71%. For `COc1ccc(CN(C)C2CCN(C(=O)C(C)C)CC2)c2cccnc12` the value was 12.5%; for `COC(=O)CCC(=O)N1CCCC2(CCCN2Cc2cccc(F)c2)C1` (configuration not stated), -104%. For `Cc1noc(C)c1CN(Cc1ccccc1)C(C)C`, the cytotoxicity at 10 µM is -9.74%. For `COc1ccc(CN2C[C@H]3CC[C@@H](C2)N(S(=O)(=O)C2CC2)C3)cc1`, the cytotoxicity at 10 µM was -1.12%. As to `Cn1ccnc1COc1ccc(CSc2nnnn2C2CC2)cc1`, the cytotoxicity at 10 µM was -0.146%. Take `CCCNC(=O)COc1cc(C)c2c(C)nn(-c3ccc(C)cc3)c2n1`: the cytotoxicity at 10 µM is -0.217%. As to `COc1ncccc1C(=O)N(C)Cc1nc(-c2ccccn2)no1`, the cytotoxicity at 10 µM turned out to be 3.38%. As for `CC(=O)N1CCC2(CC1)CN(C)CC[C@H]2C(F)(F)F`, the cytotoxicity at 10 µM is -153%.

For `COc1ncc(C(F)(F)F)c(C(=O)O)c1Cl`, the cytotoxicity at 10 µM amounted to 16.7%.

Turning to `O=C(c1cc(=O)c(OCc2ccccc2F)co1)N1CCSCC1`, the cytotoxicity at 10 µM was -3.82%.

Regarding `Cn1cnc(CN2Cc3nccn3CC2c2ccccc2)c1` (configuration not stated), the cytotoxicity at 10 µM worked out at 2.98%.
